Compound activity deposited in PubChem BioAssay by Broad Institute.
SIRT5 inh: sirtuin-5 (human) deacylase inhibition; Q9NXA8; Purified SirT5, succinyl-peptide AMC, trypsin-coupled fluorescence; inhibition, % at 15 µM; 330,000 tested, 1.1% active; AID 652115; in the data active means inhibition above about 15%
FN deposit inh: fibronectin deposition inhibition; AH1F fibroblasts, Alexa488-fibronectin deposition fluorescence, overnight; inhibition, % at 12.6 µM; 350,000 tested, 0.086% active; AID 743247;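 active means mean inhibition across replicates of 30% or more, regardless of how many single replicates reach that level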;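 further: positive control wells lacked labelled fibronectin entirely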
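Assay system: AH1F fibroblast monolayer, labelled fibronectin deposition. Amount: 10000 cells per well. Also added: labelled fibronectin 24 nM. Compound: single-point pinned compound. Incubation: cell attachment 1 h, compound and FN exposure overnight. Detection: fluorescence after three HBSS washes, excitation 485 nm, emission 525 nm. Read-out: inhibition of fibronectin deposition signal.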
PGC1a acetyl inh: modulators of PGC1a acetylation; U2OS PGC1a acetylation, AlphaScreen anti-acetyl-lysine; with virally co-expressed GCN5 acetyltransferase; inhibition, % at 15.6 µM; 350,000 tested, 0.17% active; AID 651687;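 active means every replicate shows inhibition of at least 40%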;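 further: 0% = neutral control wells and 100% = positive control wells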
ERAP1 HTS inh: inhibitors of human ERAP1 aminopeptidase; recombinant ERAP1, Leu-AMC fluorescence, 60 min; 340,000 tested, 0.15% active; Q9NZ08; inhibition, % at 10.7 µM; AID 652197;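 active means mean replicate inhibition of at least 30%, or all replicates individually reaching that 30% level; inactive means mean below 30% and not every replicate reaching it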;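 further: 0% = neutral control wells and 100% = L-leucinethiol positive control wells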
Target sequence (Q9NZ08 whole entry, looked up): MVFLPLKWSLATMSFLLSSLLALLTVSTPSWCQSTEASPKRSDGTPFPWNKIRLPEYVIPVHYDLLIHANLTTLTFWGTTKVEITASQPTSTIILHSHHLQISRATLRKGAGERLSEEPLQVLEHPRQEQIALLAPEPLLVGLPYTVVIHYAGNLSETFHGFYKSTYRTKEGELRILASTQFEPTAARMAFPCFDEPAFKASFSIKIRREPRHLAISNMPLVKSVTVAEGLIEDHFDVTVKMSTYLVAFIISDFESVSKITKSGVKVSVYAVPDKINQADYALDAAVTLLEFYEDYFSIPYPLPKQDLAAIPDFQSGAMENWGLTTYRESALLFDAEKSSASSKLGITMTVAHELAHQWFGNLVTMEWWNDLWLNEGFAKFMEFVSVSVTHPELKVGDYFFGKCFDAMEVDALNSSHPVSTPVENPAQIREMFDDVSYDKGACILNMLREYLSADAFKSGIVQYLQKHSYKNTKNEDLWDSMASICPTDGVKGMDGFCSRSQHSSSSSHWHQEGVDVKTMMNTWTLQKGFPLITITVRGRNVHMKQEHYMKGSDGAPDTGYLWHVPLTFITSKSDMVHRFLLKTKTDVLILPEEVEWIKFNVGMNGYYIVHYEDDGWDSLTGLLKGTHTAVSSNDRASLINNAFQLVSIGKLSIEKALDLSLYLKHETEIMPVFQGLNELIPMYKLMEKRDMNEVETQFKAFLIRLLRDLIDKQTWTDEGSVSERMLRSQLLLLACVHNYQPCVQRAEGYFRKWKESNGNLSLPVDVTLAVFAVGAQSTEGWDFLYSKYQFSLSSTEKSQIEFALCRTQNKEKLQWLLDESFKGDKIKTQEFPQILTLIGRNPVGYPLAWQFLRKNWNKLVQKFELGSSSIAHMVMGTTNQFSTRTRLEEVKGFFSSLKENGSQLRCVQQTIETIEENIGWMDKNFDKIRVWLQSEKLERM
FGF22 binding: shifts melting point of recombinant human FGF22; AID 651658; 340,000 tested, 1.5% active; recombinant FGF22 thermal shift, SYPRO orange fluorescence; percent of sucrose octasulfate shift, DMSO zero; activity (Tm shift, normalised), % at 9.99 µM;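 active means mean Tm shift, scaled 0 neutral to 100 positive control, at about 1.3% or above, every replicate too, limit read from the data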
* marks the source's active call; other numbers are inactive results; . = no result shown; ! = not active in a repeat. Rows were chosen to be rich in hits. Some 2.2% of all compounds tested hit in one or more screens of this group.

SMILES	SIRT5 inh	FN deposit inh	PGC1a acetyl inh	ERAP1 HTS inh	FGF22 binding
C[C@@H]1CN([C@H](C)CO)S(=O)(=O)c2ccc(C#CC3CCCC3)cc2O[C@H]1CN(C)Cc1cccnc1	17*	-13	-3	0	-1
COc1ccc(S(=O)(=O)N(C)C[C@@H]2Oc3c(NC(=O)NC(C)C)cccc3C(=O)N([C@@H](C)CO)C[C@H]2C)cc1	5	-3	5	-2	0
CS/C(=C/[N+](=O)[O-])Nc1cccc2c1C(C)CC2(C)C (stereo not given)	-1	-1	.	0	44*
O=C1NC2(CCCCC2)C(=O)N1Cc1cccc(C(F)(F)F)c1	0	1	-9	0	43*
CC(c1ccccc1)C1OCC(C[N+]2(C)CCCCC2)O1 (stereo not given)	-3	-6	.	15	0
C[C@H]1COc2cc(NCCO)ccc2S(=O)(=O)N1	19*	1	.	-3	0
O=C(CSc1nc2ccccc2[nH]1)Nc1cccc(S(=O)(=O)N2CCOCC2)c1	-1	0	-11	2	1.8*
COc1ccccc1NC(=O)/C=C/c1ccc(OC)c(S(=O)(=O)N2CCOCC2)c1	0	3	-1	3	0
CO[C@H]1CN(C)C(=O)c2cc(NC(=O)CC(F)(F)F)ccc2OC[C@@H](C)N(C(=O)C2CCCCC2)C[C@@H]1C	28*	-4	-3	3	0
COc1ccc(S(=O)(=O)N(C)C[C@H]2OCCCC[C@H](C)Oc3ccc(NC(=O)Nc4ccc(F)cc4)cc3C(=O)N([C@H](C)CO)C[C@H]2C)cc1	17*!	6	16	-1	1
Cc1sc(NC(=O)c2ccco2)c(C(c2ccccc2)N2CCC(C)CC2)c1C (stereo not given)	18*	9	-11	0	0
O=C(NCC[C@@H]1CC[C@@H](NC(=O)C2CCC2)[C@H](CO)O1)Nc1ccc(Cl)cc1	1	.	-5	-6	0
COc1ccc2cc(CN(CC3CCCO3)C(=S)NCc3ccco3)c(=O)[nH]c2c1 (stereo not given)	2	.	2	3	43*
C[C@H]1CN([C@@H](C)CO)C(=O)c2cc(NC(=O)Cc3cn(C)c4ccccc34)ccc2O[C@H]1CN(C)Cc1ccc(C(=O)Nc2ccccc2N)cc1	20*	-8	12	-2	-1
CCC(=O)c1ccccc1OCCN1C(=O)NC(C)(C)C1=O	-1	.	-2	1	0
COc1ccc(NC(=O)Nc2ccc3c(c2)C(=O)N([C@@H](C)CO)C[C@H](C)[C@H](CN(C)CC2CCCCC2)OCCCC[C@H](C)O3)cc1	-3	.	-8	0	0
CCOC(=O)C1CCCN(C(=O)CSc2nc(C)cc(C)n2)C1 (stereo not given)	1	3	5	0	0
Cc1ccc(NC(=O)C2C3C=CC4(O3)C2C(=O)N(CCCN2CCCC(C)C2)C4C(=O)NC2CCCCC2)cc1 (stereo not given)	17*	1	-7	-2	0
C[C@@H]1CN([C@@H](C)CO)C(=O)c2cccc(NC(=O)Nc3ccc(C(F)(F)F)cc3)c2O[C@H]1CN(C)Cc1ccc(Cl)c(Cl)c1	0	.	4	-1	0
Cc1cccc(C(=O)Nc2cccc(NC(=O)c3ccccc3)c2)c1	-2	2	1	-1	0
O=C(NN=Cc1ccccc1C(=O)O)C(=O)NN=Cc1ccccc1C(=O)O	.	.	3	0	0
CC(Oc1ccc2c(-c3ccccc3)cc(=O)oc2c1)C(=O)NCCCN1CCOCC1 (stereo not given)	2	3	-7	-1	0
CC(C)CC(=O)Nc1ccc(-c2nc3ccccc3c(=O)[nH]2)cc1	16*	2	.	-8	0
CC(Oc1ccc(Br)cc1)C(=O)NC1CCN(Cc2ccccc2)CC1 (stereo not given)	0	.	10	-3	.
O=C(COc1ccc(S(=O)(=O)NC2CCCCC2)cc1)NC1CCCCC1	.	.	-15	.	.
SMILES	SIRT5 inh	FN deposit inh	PGC1a acetyl inh	ERAP1 HTS inh	FGF22 binding
C[C@H](CO)N1C[C@H](C)[C@H](CN(C)Cc2ccncc2)Oc2ccc(NC(=O)CCN3CCOCC3)cc2C1=O	25*	.	0	-4	0
COCC(=O)N(C)C[C@H]1Oc2cc(-c3ccc(C)cc3)ccc2S(=O)(=O)N([C@@H](C)CO)C[C@H]1C	-3	-16	3	-2	0
S=C(Nc1ccccc1Cl)NC1CCN(Cc2ccccc2)CC1	.	-6	.	.	.
COCC(=O)N1[C@H](CO)[C@H](c2ccc(-c3cccc(OC)c3)cc2)C12CN(C(C)=O)C2	-2	.	-10	-3	0
COc1ccc(N=N/C(=C\O)C(=O)c2ccco2)cc1	2	23	9	4	43*
CCN1[C@@H]2c3ccc(-c4ccc(F)cc4)c(=O)n3C[C@@H]2[C@@H](CO)[C@@H]1C(=O)NCCc1cn(C)cn1	-4	.	.	0	0
Cc1noc(C)c1S(=O)(=O)Nc1ccc2c(c1)CC(=O)N([C@H](C)CO)C[C@H](C)[C@H](CN(C)Cc1ccc(-c3ccccc3)cc1)O2	15*	.	-3	4	0
O=C(NCc1ccc(Cl)cc1)C(=O)Nc1nccs1	-2	6	10	2	0
CCOCC(=O)NC1CCc2cc(OC)c(OC)c(OC)c2-c2ccc(SC)c(=O)cc21 (stereo not given)	.	11	-3	9	43*
C=CCNc1nnc(Cl)c2ccccc12	26*	.	8	0	0
CCCC(=O)Nc1ccc2c(c1)OC[C@@H](C)N(CCC(F)(F)F)C[C@H](C)[C@@H](OC)CN(C)C2=O	0	9	-1	-1	0
COc1cc(/C=C/C(=O)OCC(=O)Nc2sc3c(c2C#N)CCC(C)C3)ccc1OCC#N (stereo not given)	15*	-13	-9	1	0
Oc1cccc2ccc(/C=C/c3ccccc3Cl)nc12	-2	-2	.	0	0
N/C(Cc1nc(-c2ccc(Br)cc2)cs1)=N\O	-9	-8	2	1	43*
c1ccc(CNc2nc(-c3cccs3)nc3ccccc23)cc1	-1	5	-11	0	43*
Cn1cc(CN2CCN(CCc3ccccc3)C(CCO)C2)cn1 (stereo not given)	0	4	.	-2	44*
C[C@H]1CN([C@@H](C)CO)C(=O)Cc2cc(NC(=O)Cn3cnnn3)ccc2O[C@@H]1CN(C)S(=O)(=O)c1ccc(Cl)cc1	-7	-9	-6	2	0
Cc1ccc(/C=C2\C(=O)ON=C2c2ccccc2)o1	15*	-12	2	-3	.
CN1/C(=C\C(=O)COC(=O)Cn2nnc(-c3ccccc3)n2)C(C)(C)c2ccccc21	.	-14	5	.	.
O=C(O)COc1ccc(NC(=O)c2ccc(NC(=O)c3ccco3)cc2)cc1	3	4	10	-10	44*
